# According to ChEMBL document CHEMBL1649261, “Pharmacodynamic profile of tigecycline against methicillin-resistant Staphylococcus aureus in an experimental pneumonia model” (Antimicrob Agents Chemother, 2009):
# Assays:
# [1] = Ratio of fAUC to MIC in community-acquired methicillin-resistant Staphylococcus aureus 147-infected BALB/c mouse at 80% maximal effective concentration; type: functional
# Procedure, shortened: (§1)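 Neutropenic BALB/c mice (cyclophosphamide 250 and 100 mg/kg i.p., 4 and 1 days before infection) were infected by oral inhalation of 0.05 ml inoculum in 3% mucin under isoflurane. Subcutaneous tigecycline (1.56–150 mg/kg/day, single or 2–3 divided doses, saline vehicle) was started 6 h post-infection. At 24 h lungs were homogenized and plated; change in log10 CFU was taken versus 0-h controls.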
# [2] = Tmax in BALB/c mouse infected with Staphylococcus aureus at 6.25 mg/kg, sc administered as single dose; type: ADME, organism-based; parameters: dose 6.25 mg/kg, route subcutaneous; details: in vivo
# Procedure, shortened: (§2)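 Neutropenic BALB/c mice (cyclophosphamide ip 250 and 100 mg/kg, days −4 and −1) with S. aureus pneumonia from oral instillation of 0.05 ml of a 3% mucin suspension received a single 0.2-ml sc dose in normal saline. Serum was taken at 0.25, 0.5, 1, 1.5, 2, 4, 6 and 8 h, six mice per time point. Drug was measured by validated HPLC.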
# [3] = Cmax in BALB/c mouse infected with Staphylococcus aureus at 12.5 mg/kg, sc administered as single dose; type: ADME, organism-based; parameters: dose 12.5 mg/kg, route subcutaneous; details: in vivo; procedure, shortened: as §2
# Mus musculus [4] = test: Volume of distribution in BALB/c mouse infected with Staphylococcus aureus at 25 mg/kg, sc administered as single dose; type: ADME, organism-based; parameters: dose 25 mg/kg, route subcutaneous; details: in vivo; procedure, shortened: as §2
# [5] = Cmax in BALB/c mouse infected with Staphylococcus aureus at 25 mg/kg, sc administered as single dose; type: ADME, organism-based; parameters: dose 25 mg/kg, route subcutaneous; details: in vivo; procedure, shortened: as §2
# [6] = Ratio of fAUC to MIC in community-acquired methicillin-resistant Staphylococcus aureus 147-infected BALB/c mouse at […] maximal effective concentration; type: functional; procedure, shortened: as §1
# [7] = AUC (0 to 24 hrs) in BALB/c mouse infected with Staphylococcus aureus at 6.25 mg/kg, sc administered as single dose; type: ADME, organism-based; parameters: time < 24 hr, dose 6.25 mg/kg, route subcutaneous; details: plasma; procedure, shortened: as §2
# [8] = Protein binding in Staphylococcus aureus-infected BALB/c mouse serum at 12.5 mg/kg, sc administered as single dose; type: ADME, organism-based; parameters: dose 12.5 mg/kg, route subcutaneous; details: read-out: PB (converted)
# Procedure, shortened: (§3)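 Ultrafiltration was run in triplicate with 30,000-MW cutoff devices. Drug was diluted into fresh mouse serum to final 1.5, 3, 6 and 15 μg/ml, held at 37°C for 10 min with shaking, and centrifuged at 1,000 × g for 45 min at 10°C. Binding was calculated as (S − SUF)/S × 100 for each concentration, each matched to a dose by its peak serum level.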
# [9] = Ratio of fAUC to MIC in hospital-acquired methicillin-resistant Staphylococcus aureus 56-infected BALB/c mouse at bacteriostatic concentration; type: functional; procedure, shortened: as §1
# Staphylococcus aureus [10] = test: Antibacterial activity against methicillin-susceptible Staphylococcus aureus ATCC 29213 by microdilution method; type: functional
# Procedure, shortened: (§4)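 Tigecycline MIC measured in triplicate by broth microdilution following CLSI guidelines. Isolates were stored at −80°C in skim milk and subcultured twice on blood agar before testing.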
# Mus musculus [11] = test: Volume of distribution in BALB/c mouse infected with Staphylococcus aureus at 50 mg/kg, sc administered as single dose; type: ADME, organism-based; parameters: dose 50 mg/kg, route subcutaneous; details: in vivo; procedure, shortened: as §2
# [12] = AUC (0 to 24 hrs) in BALB/c mouse infected with Staphylococcus aureus at 25 mg/kg, sc administered as single dose; type: ADME, organism-based; parameters: time < 24 hr, dose 25 mg/kg, route subcutaneous; details: plasma; procedure, shortened: as §2
# [13] = Tmax in BALB/c mouse infected with Staphylococcus aureus at 12.5 mg/kg, sc administered as single dose; type: ADME, organism-based; parameters: dose 12.5 mg/kg, route subcutaneous; details: in vivo; procedure, shortened: as §2
# [14] = Ratio of fAUC to MIC in hospital-acquired methicillin-resistant Staphylococcus aureus 152-infected BALB/c mouse at bacteriostatic concentration; type: functional
# Procedure, shortened: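 Neutropenic BALB/c mice (cyclophosphamide ip 250 and 100 mg/kg, 4 days and 1 day pre-inoculation), isoflurane-anaesthetised, inoculated via the mouth with 0.05 ml of 3.0 × 10^8 CFU/ml in 3% mucin. SC tigecycline in saline, 1.56–150 mg/kg/day single or 2–3 divided doses from 6 h. Whole-lung CFU at 24 h versus 0-h controls; sigmoid Emax fit of Δlog10 CFU against fAUC/MIC gives stasis value.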
# [15] = Protein binding in Staphylococcus aureus-infected BALB/c mouse serum at 6.25 mg/kg, sc administered as single dose; type: ADME, organism-based; parameters: dose 6.25 mg/kg, route subcutaneous; details: read-out: PB (converted); procedure, shortened: as §3
# Staphylococcus aureus [16] = test: Antibacterial activity against hospital-acquired methicillin-resistant Staphylococcus aureus 152 by microdilution method; type: functional; procedure, shortened: as §4
# [17] = Ratio of fAUC to MIC in methicillin-susceptible Staphylococcus aureus ATCC 29213-infected BALB/c mouse at bacteriostatic concentration; type: functional
# Procedure, shortened: (§5)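 Mice were neutropenic and infected by lung instillation with ATCC 29213, with the MIC set by CLSI broth microdilution in triplicate. Sc treatment started 6 h post-inoculation at 1.56–150 mg/kg/day, given as one, two or three doses. Lung CFU at 24 h were compared with 0-h controls. Change in log10 CFU was fitted against protein-binding-corrected fAUC/MIC with a sigmoid Emax model.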
# [18] = Ratio of fAUC to MIC in hospital-acquired methicillin-resistant Staphylococcus aureus 56-infected BALB/c mouse at […] maximal effective concentration; type: functional; procedure, shortened: as §1
# [19] = Tmax in BALB/c mouse infected with Staphylococcus aureus at 25 mg/kg, sc administered as single dose; type: ADME, organism-based; parameters: dose 25 mg/kg, route subcutaneous; details: in vivo; procedure, shortened: as §2
# [20] = AUC (0 to 8 hrs) in Staphylococcus aureus-infected BALB/c mouse epithelial lining fluid at 25 mg/kg, sc administered as single dose; type: ADME, organism-based; parameters: time < 8 hr, dose 25 mg/kg, route subcutaneous
# Procedure, shortened: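 Infected neutropenic BALB/c mice received a single sc dose in saline. Normal-saline bronchoalveolar lavage was done at 0.25, 1, 4 and 8 h, six mice per time. HPLC drug levels in lavage were converted to epithelial lining fluid concentrations with the serum/BAL urea ratio. AUC0-8 was calculated by the trapezoidal rule, and ELF drug was taken as free drug.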
# [21] = Ratio of fAUC to MIC in hospital-acquired methicillin-resistant Staphylococcus aureus 152-infected BALB/c mouse at […] maximal effective concentration; type: functional; procedure, shortened: as §1
# [22] = Protein binding in Staphylococcus aureus-infected BALB/c mouse serum at 25 mg/kg, sc administered as single dose; type: ADME, organism-based; parameters: dose 25 mg/kg, route subcutaneous; details: read-out: PB (converted); procedure, shortened: as §3
# [23] = Ratio of fAUC to MIC in methicillin-susceptible Staphylococcus aureus ATCC 29213-infected BALB/c mouse at 80% maximal effective concentration; type: functional; procedure, shortened: as §5
# [24] = Half life in BALB/c mouse infected with Staphylococcus aureus at 25 mg/kg, sc administered as single dose; type: ADME, organism-based; parameters: dose 25 mg/kg, route subcutaneous; details: in vivo; procedure, shortened: as §2
# [25] = Tmax in BALB/c mouse infected with Staphylococcus aureus at 50 mg/kg, sc administered as single dose; type: ADME, organism-based; parameters: dose 50 mg/kg, route subcutaneous; details: in vivo; procedure, shortened: as §2
# [26] = Cmax in BALB/c mouse infected with Staphylococcus aureus at 50 mg/kg, sc administered as single dose; type: ADME, organism-based; parameters: dose 50 mg/kg, route subcutaneous; details: in vivo; procedure, shortened: as §2
# [27] = Ratio of fAUC to MIC in community-acquired methicillin-resistant Staphylococcus aureus 144-infected BALB/c mouse at 80% maximal effective concentration; type: functional; procedure, shortened: as §1
smiles,measurement,setting,value
CN(C)c1cc(NC(=O)CNC(C)(C)C)c(O)c2c1C[C@H]1C[C@H]3[C@H](N(C)C)C(O)=C(C(N)=O)C(=O)[C@@]3(O)C(O)=C1C2=O [TIGECYCLINE],fAUC/MIC,[1],3.12
same,Tmax,[2],20.4 min
same,Cmax,[3],3090 ng/mL
same,Vd,Mus musculus [4],2.77 L/kg
same,Cmax,[5],5990 ng/mL
same,fAUC/MIC,[6],0.69
same,AUC(0-t) at 24 h,[7],9980 ng·h/mL
same,fraction unbound,[8],0.128
same,fAUC/MIC,[9],0.43
same,MIC,Staphylococcus aureus [10],0.25 µg/mL
same,Vd,Mus musculus [11],2.62 L/kg
same,AUC(0-t) at 24 h,[12],37500 ng·h/mL
same,Tmax,[13],16.2 min
same,fAUC/MIC,[14],1.51
same,fraction unbound,[15],0.15
same,MIC,Staphylococcus aureus [16],0.25 µg/mL
same,fAUC/MIC,[17],2.38
same,fAUC/MIC,[18],0.38
same,Tmax,[19],44.4 min
same,AUC(0-t) at 8 h,[20],20400 ng·h/mL
same,fAUC/MIC,[21],1.43
same,fraction unbound,[22],0.063
same,fAUC/MIC,[23],2.68
same,half-life,[24],746 min
same,Tmax,[25],21 min
same,Cmax,[26],15800 ng/mL
same,fAUC/MIC,[27],2.64
